Drawing on ChEMBL document CHEMBL1139252, “Inhibition of purple acid phosphatase with alpha-alkoxynaphthylmethylphosphonic acids” (Bioorg Med Chem Lett, 2009), this text covers IC50 for six molecules.

Experiment [1] has as its target T1, Fe(3+)-Zn(2+) purple acid phosphatase (Phaseolus vulgaris, UniProt P80366).
T1 sequence (P80366 whole entry): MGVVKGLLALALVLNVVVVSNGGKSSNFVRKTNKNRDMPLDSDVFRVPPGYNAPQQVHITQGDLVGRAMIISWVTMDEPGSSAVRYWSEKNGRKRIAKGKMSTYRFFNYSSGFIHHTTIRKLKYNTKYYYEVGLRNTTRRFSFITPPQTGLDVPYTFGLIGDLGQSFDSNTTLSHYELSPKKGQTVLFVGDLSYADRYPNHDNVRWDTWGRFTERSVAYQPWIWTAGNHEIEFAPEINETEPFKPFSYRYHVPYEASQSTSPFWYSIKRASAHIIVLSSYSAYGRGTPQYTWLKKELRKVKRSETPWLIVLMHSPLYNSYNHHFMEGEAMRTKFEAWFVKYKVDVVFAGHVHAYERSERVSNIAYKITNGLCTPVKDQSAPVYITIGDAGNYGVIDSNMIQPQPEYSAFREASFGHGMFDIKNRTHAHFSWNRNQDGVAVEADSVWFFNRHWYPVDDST
The experiment in a line: Inhibition of red kidney bean PAP at pH 6.2. Put shortly: (§1)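 Each enzyme was run at its own pH optimum: red kidney bean PAP at pH 6.2 and pig PAP at pH 4.9. IC50 values were determined experimentally. Separate inhibition constants were derived for binding to the free enzyme and to the enzyme–substrate complex.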

Experiment [2] can be described thus: Inhibition of human PAP.
Experiment [3] in a line: Inhibition of pig PAP at pH 4.9. Set-up: species or system Sus scrofa. In a few lines:
as §1

In general, IC50 refers to the concentration that gives 50% inhibition. A higher IC50 goes with lower potency.

In experiment [1], `O=P(O)(O)C(O)c1cccc2ccccc12` (stereo not given) showed an IC50 of 5000 µM. `O=C(c1ccccc1)C(C(=O)c1ccccc1)(c1cccc2ccccc12)P(=O)(O)O` yielded an IC50 in experiment [2] of 1.4 µM. Regarding `O=P(O)(O)Cc1cccc2ccccc12`, the values for the IC50 in experiment [1] and in experiment [2] were over 7000 µM and 30 µM, respectively. Take `CCCCCCCCOC(c1cccc2ccccc12)P(=O)(O)O` (racemic): the results for the IC50 in experiment [3] and in experiment [1] were 30 µM and 100 µM, respectively. Taken in the same sequence, the figures for `CCCCCCCCCCOC(c1cccc2ccccc12)P(=O)(O)O` (racemic) were 20 µM and 8 µM. For `CCCCCCOC(c1cccc2ccccc12)P(=O)(O)O` (racemic), in that order: 430 µM and 1000 µM.
